Like-named read-outs stand apart in the source and are kept apart here.
Columns and labels:
MRC5 cells = experiment: MRC5 live-cell imaging; assay type: cell-based, human; details: 1 μM
Method in brief: (§1)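 IncuCyte S3 real-time growth, 4× objective: MRC5 (EMEM + 10% FBS, 4,000 cells/well) or MM.1S (RPMI 1640 + 10% FBS, 24,000 cells/well) seeded overnight, then exposed to test compound, idasanutlin or DMSO. Images every 6 h for 120 h from treatment start; growth expressed as phase object confluence.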

RKO-E6 cells = experiment: RKO-E6 cell viability; assay type: cell-based, human
MV4-11 tumors = experiment: MV4-11 cell-line-derived xenograft mouse model; assay type: in vivo; details: for tumor growth inhibition: MV4-11 tumors, oral, 24 days
Method in brief: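 Female CB-17 SCID mice (6-9 wk, 18-23 g) implanted s.c. in right flank with 10×10⁶ MV4-11 cells in PBS/Matrigel 50/50. Oral gavage dosing; tumour and body weight twice weekly. Final-day urine collected at three intervals, diluted 1:50, mouse MIC-1 ELISA (OD450 minus OD570, standard curve). Tumours removed 4 h after last dose, RIPA-homogenised, p53 and p21 by Western blot.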

p21 in MM.1S cells = experiment: Time course of p21 levels in MM.1S cells; assay type: cell-based, human; details: time course 2-24 h
Method in brief: (§2)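 MM.1S cells (RPMI 1640, 10% FBS, 1% L-glutamine) treated with test compound and sampled over a time course. Lysis in RIPA 30 min at 4°C, centrifugal clarification, BCA normalisation, reducing SDS-PAGE and immunoblot for p53 and p21. Chemiluminescent detection, densitometric band quantification; signal relative to DMSO-treated cells, mean ± standard deviation.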

MM.1S cells [1] = experiment: MM.1S live-cell imaging; assay type: cell-based, human; details: 1 μM, 5 days
Method in brief: as §1

[2] = tested on: 44 DUBs (DUBprofiler panel); experiment: DUB selectivity profiling; assay type: biochemical; details: 10 μM compound
recombinant human USP7 = recombinant human USP7 (Homo sapiens, UniProt Q93009); experiment: In vitro USP7 activity assay; assay type: biochemical
Chain of recombinant human USP7 (Q93009 whole entry): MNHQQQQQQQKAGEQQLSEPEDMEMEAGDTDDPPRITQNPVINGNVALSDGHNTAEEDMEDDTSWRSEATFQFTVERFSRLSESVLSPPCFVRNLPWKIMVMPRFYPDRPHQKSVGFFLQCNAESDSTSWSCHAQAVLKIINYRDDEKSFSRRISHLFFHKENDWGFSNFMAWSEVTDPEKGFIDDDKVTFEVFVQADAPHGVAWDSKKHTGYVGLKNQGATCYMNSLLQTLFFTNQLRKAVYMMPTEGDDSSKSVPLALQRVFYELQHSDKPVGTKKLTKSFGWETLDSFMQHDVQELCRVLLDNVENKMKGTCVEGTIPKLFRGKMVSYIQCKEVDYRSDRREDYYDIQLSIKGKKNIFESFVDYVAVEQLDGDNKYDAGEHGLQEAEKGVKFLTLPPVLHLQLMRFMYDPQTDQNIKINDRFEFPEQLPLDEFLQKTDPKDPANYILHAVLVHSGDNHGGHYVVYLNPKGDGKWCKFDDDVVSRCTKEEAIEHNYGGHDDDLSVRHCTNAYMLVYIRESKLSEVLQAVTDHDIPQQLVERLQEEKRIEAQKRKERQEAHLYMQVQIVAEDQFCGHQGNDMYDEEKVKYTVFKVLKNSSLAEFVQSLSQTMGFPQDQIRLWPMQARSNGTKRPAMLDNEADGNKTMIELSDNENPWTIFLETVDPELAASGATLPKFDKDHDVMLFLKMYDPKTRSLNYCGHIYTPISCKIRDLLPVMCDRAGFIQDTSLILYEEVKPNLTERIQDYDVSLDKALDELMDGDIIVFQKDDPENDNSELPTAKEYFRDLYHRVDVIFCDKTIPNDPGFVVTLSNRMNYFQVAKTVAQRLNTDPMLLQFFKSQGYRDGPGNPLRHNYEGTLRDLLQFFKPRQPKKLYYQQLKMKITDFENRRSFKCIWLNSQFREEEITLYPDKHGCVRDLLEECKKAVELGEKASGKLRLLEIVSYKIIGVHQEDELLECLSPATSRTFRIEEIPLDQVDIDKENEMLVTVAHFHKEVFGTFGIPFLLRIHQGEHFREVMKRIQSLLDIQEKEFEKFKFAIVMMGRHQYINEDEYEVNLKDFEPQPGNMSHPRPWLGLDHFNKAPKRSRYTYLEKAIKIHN
Method in brief: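 Test compound, 4-fold 10-point series from 2.5 µM top, pre-incubated 30 min at room temperature with 167 pM Sf21-baculovirus-expressed human USP7 in 20 mM HEPES pH 7.3, 150 mM NaCl, 1 mM TCEP, 125 µg/mL BSA, 0.4% DMSO. Ubiquitin-rhodamine added to 160 nM final; reaction 90 min at room temperature, acetic acid stop. Fluorescence 485/520 nm. % inhibition vs DMSO and no-enzyme controls; IC50 from curve fit; triplicate.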

[3] = tested on: p53 levels in MM.1S cells; experiment: Meso Scale Discovery total p53 assay in MM.1S cells; assay type: cell-based; details: Homo sapiens, MM1.S, 4 h, read-out: MM.1S p53 EC50
Method in brief: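 MM.1S cells plated at 1×10⁶/well overnight, then exposed 4 h to test compound, 4-fold 9-point series spanning 20 µM to 0.0003 µM, or DMSO (0.1% final). Total p53 in whole-cell lysate measured by Meso Scale Discovery immunoassay kit. p53 signal plotted against concentration and fitted for EC50.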

p53 WT cell lines [4] = experiment: Cellular viability assays of p53 WT cell lines; assay type: cell-based; details: read-out: IC50 in cellular viability assays of p53 WT cell lines
MM.1S tumors = experiment: MM.1S cell-line-derived xenograft mouse model; assay type: in vivo
Method in brief: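 Female CB-17 SCID mice (6-9 wk, 18-23 g) implanted s.c. in right flank with 5×10⁶ MM.1S cells in PBS/Matrigel 50/50. Randomised at mean tumour ~105 mm³; test compound by oral gavage; tumour and body weight measured twice weekly. Final-day urine at three intervals, diluted 1:50, mouse MIC-1 ELISA (OD450 minus OD570, standard curve). Tumours harvested 2 h post last dose, RIPA-homogenised, p53/p21 Western blot.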

p53 in MM.1S cells = experiment: Time course of p53 levels in MM.1S cells; assay type: cell-based, human; details: for maximum increase of p53 above DMSO-treated cells: time course 2-24 h
Method in brief: as §2

RKO cells = experiment: RKO cell viability; assay type: cell-based; details: Homo sapiens, 72 h, read-out: RKO IC50
MM.1S cells [5] = experiment: MM.1S cell viability; assay type: cell-based, human
p53 WT cell lines [6] = details: read-out: IC50 in cellular viability assays of p53 WT cell lines; cited from earlier work
MCL1 in OCI-AML3 cells = experiment: MCL1 levels in OCI-AML3 cells; assay type: cell-based, human; details: OCI-AML3, 1 μM each, 4 h, Western blot
Method in brief: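 OCI-AML-3 cells (RPMI 1640 + 20% FBS) exposed to test compound, venetoclax, or both co-dosed; sampled 4 h post treatment. RIPA lysis 30 min at 4°C, centrifugal clarification, BCA protein assay, reducing SDS-PAGE, immunoblot with extended-duration chemiluminescent substrate; bands quantified by densitometry. Mean ± standard deviation.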

[7] = MV4-11 CDX, 4 h post final dose, Western blot
[8] = MM.1S CDX, 2 h post final dose, Western blot

## O=C1CCC(=O)N1Cc1cc2nccc(-c3cc(Cl)cc4c3N([C@@H]3CNC5(CCC5)C3)CCC4)c2s1 [FX1-5303, (S)-1-((7-(6-chloro-1-(5-azaspiro[3.4]octan-7-yl)-1,2,3,4-tetrahydroquinolin-8-yl)thieno[3,2-b]pyridin-2-yl)methyl)pyrrolidine-2,5-dione]
MRC5 cells
  increase in cell confluency over the 5-day time course: increased monotonically
RKO-E6 cells
  shift of IC50 in RKO-E6 cells relative to the parental RKO cell line: essentially unchanged
MV4-11 tumors; [7]
  p21 levels in tumors vs untreated mice: significantly higher
  p53 levels in tumors: elevated
MV4-11 tumors; MV4-11 CDX, day 24, three time periods, ELISA
  MIC-1 in urine: elevated levels
MV4-11 tumors; 30 mg/kg twice daily
  tumor growth inhibition: 68%
MV4-11 tumors; 40 mg/kg twice daily
  tumor growth inhibition: 72%
p21 in MM.1S cells
  maximum increase of p21 above DMSO-treated cells: ~6 fold
MM.1S cells [1]
  growth of the MM.1S cancer cell line: fully inhibited growth
[2]
  inhibition in a panel of 44 DUBs: only USP7 was inhibited
Recombinant human USP7
  IC50: 0.00029 µM
[3]
  EC50: 0.0056 µM
p53 WT cell lines [4]
  IC50: < 0.05 µM
MM.1S tumors; [8]
  p21 levels in tumors vs untreated mice: significantly higher
  p53 levels in tumors: elevated
MM.1S tumors; MM.1S CDX, day 24, three time periods, ELISA
  MIC-1 in urine: elevated levels
MM.1S tumors; MM.1S and MV4-11 CDX mouse models, oral dosing
  tolerability: generally well-tolerated
MM.1S tumors; MM.1S tumors, 30 mg/kg twice daily, oral, 24 days
  tumor growth inhibition: 95%
p53 in MM.1S cells
  time of peak p53 levels after treatment: 2 to 6 h
  p53 elevation after 24h of treatment: returns nearly to basal levels
  maximum increase of p53 above DMSO-treated cells: approximately 3 fold
RKO cells
  IC50: 3.4 µM
MM.1S cells [5]; Homo sapiens, MM1.S, 72 h, read-out: MM.1S viability IC50
  IC50: 0.015 µM

## COc1cc(C(=O)O)ccc1NC(=O)[C@@H]1N[C@@H](CC(C)(C)C)[C@](C#N)(c2ccc(Cl)cc2F)[C@H]1c1cccc(Cl)c1F [Idasanutlin, reference compound]
MRC5 cells
  increase in cell confluency over the 5-day time course: less than 10%
RKO-E6 cells
  shift of IC50 in RKO-E6 cells relative to the parental RKO cell line: over 50 fold
p21 in MM.1S cells
  maximum increase of p21 above DMSO-treated cells: ~80 fold
MM.1S cells [1]
  growth of the MM.1S cancer cell line: fully inhibited growth
p53 in MM.1S cells
  p53 elevation after 24h of treatment: approximately 14 fold
  maximum increase of p53 above DMSO-treated cells: approximately 20 fold
RKO cells
  IC50: 0.17 µM
MM.1S cells [5]; three days, CTG
  inhibition of MM1.S cell viability compared with FX1-5303: equipotently

## CC(=O)c1cc([N+](=O)[O-])c(Sc2ccc(F)cc2F)s1 [P22077]
p53 WT cell lines [6]
  IC50: > 1 µM

## CC1(C)CCC(CN2CCN(c3ccc(C(=O)NS(=O)(=O)c4ccc(NCC5CCOCC5)c([N+](=O)[O-])c4)c(Oc4cnc5[nH]ccc5c4)c3)CC2)=C(c2ccc(Cl)cc2)C1 [Venetoclax]
MCL1 in OCI-AML3 cells
  effect on MCL1 levels: increase in MCL1 levels

From publication PMC11059122 (iScience, 2024)
